High-throughput results: PubChem, several laboratories
HNF4A DNA FP: change in binding of human HNF4 alpha to DNA. HNF4a-FITC DNA binding, fluorescence polarization, 1 h. hit rate 0.3% among 360,000. AID 1224865. P41235. activity change, % at 10 µM; in the data active means activity change above about 30%, passing the limit was not always enough
Rpn11 block: blocks the human proteasome subunit Rpn11 | O00487 | human 26S proteasome, Ub4-pepOG fluorescence polarization; 20S core pre-blocked with epoxomicin | inhibition, % at 20 µM | hit rate 0.59% among 360,000;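 active means inhibition at 20 µM, scaled to each plate's controls, above about 33%, limit read from the data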
Target sequence (O00487 whole entry, looked up): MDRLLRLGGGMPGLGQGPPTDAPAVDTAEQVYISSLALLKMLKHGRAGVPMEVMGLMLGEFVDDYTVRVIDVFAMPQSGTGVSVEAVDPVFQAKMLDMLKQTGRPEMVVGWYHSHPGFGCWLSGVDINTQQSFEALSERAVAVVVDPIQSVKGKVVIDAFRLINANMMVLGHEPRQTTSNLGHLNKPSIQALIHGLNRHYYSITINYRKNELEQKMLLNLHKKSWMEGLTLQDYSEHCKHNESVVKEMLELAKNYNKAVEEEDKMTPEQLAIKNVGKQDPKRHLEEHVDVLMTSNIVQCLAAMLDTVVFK
NadD inh: inhibitors of Staphylococcus aureus NadD. purified NadD enzyme, colorimetric absorbance read-out. inhibition, % at 20 µM. hit rate 0.78% among 360,000. AID 602399; in the data active means inhibition above about 26%
PP1 inh: blocks human PP1-alpha phosphatase, a PP5 counter-screen | purified PP1alpha, OMFP fluorescence | inhibition, % at 6.7 µM | hit rate 0.9% among 320,000 | AID 2235;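 active means inhibition above the mean inhibition of all tested compounds plus 3 SD, computed separately for each screening campaign, cut at about 15% in these data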
Target sequence (P62136 whole entry, looked up): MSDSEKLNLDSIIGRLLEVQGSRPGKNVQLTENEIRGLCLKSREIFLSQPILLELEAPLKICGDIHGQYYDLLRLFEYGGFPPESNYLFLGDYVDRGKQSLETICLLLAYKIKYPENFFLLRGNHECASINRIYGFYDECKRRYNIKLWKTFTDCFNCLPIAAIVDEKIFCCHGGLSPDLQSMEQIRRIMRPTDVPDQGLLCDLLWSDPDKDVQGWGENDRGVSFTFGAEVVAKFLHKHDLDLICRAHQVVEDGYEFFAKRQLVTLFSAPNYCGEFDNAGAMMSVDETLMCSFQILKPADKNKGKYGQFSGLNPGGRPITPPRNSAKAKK
CSN inh: inhibitors of human CSN-mediated cullin deneddylation. Q92905. Purified CSN, SCF-Nedd8-OG deneddylation, fluorescence polarization. inhibition, % at 12.5 µM. hit rate 0.38% among 360,000;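 active means pattern-corrected inhibition above about 35%, with an unprinted fluorescence ratio check between 0.5 and 1.5, limit read from the data, passing the limit was not always enough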;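 further: 0% = enzyme with substrate and 100% = substrate without enzyme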
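Assay system: HEK293T-derived human Csn5 enzyme; quantity: 0.24 nM enzyme; medium: Tris/NaCl/DTT buffer, pH 7.5; also added: substrate SCFSkp2-Nedd8OG, 10 nM; doses: 12.5 µM compound; schedule: 90 min reaction at room temperature; signal: FP; read-out: % inhibition of substrate cleavage by Csn5; benchmarks: substrate-only high control, full reaction low control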
TPT1 inhibitor: C. albicans TPT1 enzyme inhibition; recombinant caTPT1, FP RNA substrate dephosphorylation; inhibition, % at 5 µM; hit rate 0.81% among 300,000;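 active means inhibition above the mean of all tested compounds plus 3 SD, set per screening campaign, cut at about 24% in these data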;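 further: plate controls were DMSO alone for no effect and ferristatin control at 100 nM for full effect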
TPT1 inh confirm: TPT1 (C. albicans) inhibition, confirmation. recombinant caTPT1, fluorescence polarization, RNase T1 coupled. shares compounds with TPT1 inhibitor. hit rate 74% among 2,400. inhibition, % at 5 µM;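 active means inhibition above the primary screen limit, the mean inhibition of all tested compounds plus 3 SD, cut at about 25% in these data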
RNase T1 counter: counter-screen for TPT1 inhibitors: inhibitors of Aspergillus oryzae RNase T1. AID 2153. RNase T1 cleavage, fluorescence polarization, 1536-well. shares compounds with TPT1 inhibitor. inhibition, % at 5 µM. hit rate 83% among 2,400;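 active means inhibition above the solvent-only control well mean plus 3 SD, limit set per screening run, cut at about 23% in these data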;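 further: plate controls were DMSO wells with enzyme for no effect and wells without RNase T1 for full effect; inhibitors block cleavage so intact labeled substrate keeps polarization high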
* hit, by the source's call; x = not tested or not shown; + = active, no number. Hits are enriched below; roughly 2.7% of the tested compounds scored in any of these assays.

SMILES	HNF4A DNA FP	Rpn11 block	NadD inh	PP1 inh	CSN inh	TPT1 inhibitor	TPT1 inh confirm	RNase T1 counter
COc1ccc(C(C)=O)cc1Cn1c(C)c(C(=O)NCc2ccc3c(c2)OCO3)sc1=O	1	-2	-9	x	-3	x	x	x
O=C(CCNC(=O)c1ccc(Br)cc1)NCc1ccncc1	-7	0	-5	-1	-2	2	x	x
O=[N+]([O-])c1ccc(/C=C/c2ccc3cccc([N+](=O)[O-])c3n2)cc1	-3	-1	4	7	1	2	x	x
Cn1cc(/C=C2\SC(=S)N(NC(=O)c3ccccc3Cl)C2=O)c2ccccc21	82	-35	40*	1	25	76*	176*	162*
Cc1ccc(Cn2cc(/C=N/Nc3ccc([N+](=O)[O-])cn3)c3ccccc32)cc1	54*	35	19	10	25	51*	34*	44*
CCCCCCc1cc2cc(-c3nnc(-c4cc(OC)c(OC)c(OC)c4)o3)c(=O)oc2cc1O	x	x	x	-2	x	118*	130*	121*
Cc1ccc(/C=C2/NC(=O)N(Cc3ccccc3)C2=O)s1	55*	x	8	1	22	88*	91*	95*
Cc1ccc(NC(=O)c2cc(S(=O)(=O)N3CCOCC3)c(Br)s2)cc1	2	0	-11	3	-13	29*	0	3
CC(C)(C)C1CCc2c(sc(N)c2C(N)=O)C1 (centres undefined)	4	16	6	15	11	25*	2	7
O=C1c2ccccc2S(=O)(=O)c2cc(N3CCC4(CC3)OCCO4)ccc21	x	x	x	0	x	30*	45*	56*
CCOC(=O)C1=C(C)N=c2s/c(=C\c3cccn3C)c(=O)n2C1c1cccc(OC)c1OC (centres undefined)	84*	x	8	-1	46*	82*	139*	137*
O=C(C[n+]1ccccc1)c1ccc(-c2ccccc2)cc1	4	6	-5	2	-2	40*	4	9
CCCn1c2c(c(O)c(C(=O)NC)c1=O)CCCC2	19	34	1	-1	11	38*	9	16
CC1(C)CC(=O)C=C(NNC(=O)c2ccccc2O)C1	9	25	-4	-6	8	39*	46*	57*
CC1CCCC(CC(N)=O)CC1 (centres undefined)	1	4	-1	x	0	x	x	x
COc1cc(N2CCCC2)c(OC)cc1/C=C(/C#N)c1ccc(F)cc1	82	x	2	0	23	143*	132*	134*
COc1ccc(CNC(=O)[C@H](C)NC(=O)N2CCn3c2nc2ccccc23)cc1	-4	-4	-6	0	0	0	x	x
CCc1nc2ccc(C(=O)N3CCN(C(C)=O)CC3)cn2c1N(C=O)Cc1ccc(OC)cc1	2	-1	0	x	-2	x	x	x
Cc1ccc(OCC(=O)N2CCCCC2C)c([N+](=O)[O-])n1 (centres undefined)	-1	-9	-2	x	-6	x	x	x
CC(=O)NC(c1cc(Cl)c2cccnc2c1O)C(C)C (centres undefined)	1	-11	-1	1	-4	x	x	x
Cc1cc(OC(C)C(=O)N2CCN(c3ccccc3)CC2)c2c(C)c(C)c(=O)oc2c1 (centres undefined)	3	-5	-8	-2	7	29*	1	3
CC(=C\c1ccccc1)/C=C1/SC(=S)N(CCCC(=O)O)C1=O	5	9	5	x	32	x	x	x
CC(C(=O)c1ccc(Br)cc1)[n+]1cccc2ccccc21 (centres undefined)	3	x	3	8	9	37*	18	26*
CN1/C(=C/C2CC(=O)N(c3ccc([N+](=O)[O-])cc3)C2=O)C(C)(C)c2ccccc21 (centres undefined)	1	14	14	1	5	25*	14	20
Cc1ccc(C(=O)NN2C(=O)/C(=C/c3cn(C)c4ccccc34)SC2=S)cc1	75	-80	18	1	22	160*	80*	86*
SMILES	HNF4A DNA FP	Rpn11 block	NadD inh	PP1 inh	CSN inh	TPT1 inhibitor	TPT1 inh confirm	RNase T1 counter
CCC(C(=O)NC1CCCC1)n1c(C2CC2)nc2ccccc21 (centres undefined)	-1	x	x	x	-2	x	x	x
Oc1ccc2ccccc2c1C=Nc1ccc(N2CCOCC2)cc1	x	x	x	-2	x	76*	67*	86*
Cc1cccc(CN2C(=O)N/C(=C/c3ccc(C)s3)C2=O)c1	35*	x	-7	-3	17	98*	87*	95*
COc1cc(Cl)cc(/C=C/c2ccc3cccc(O)c3n2)c1OC	1	-1	9	3	3	0	x	x
CN(C(=O)c1ccc(NC(=O)Cc2cccc(NC(=O)C3CCCN(C(=O)CCc4ccccc4)C3)c2)cc1)C1CC1 (centres undefined)	-1	-1	9	x	0	x	x	x
COC(=O)[C@@]12C[C@@H](CC(=O)NCC3CCCCC3)C(=O)N(Cc3ccccc3)C1=CCC(C)(C)C2	-6	x	x	x	3	x	x	x
CC1CCN(c2ccc(/C=C(\C#N)c3nn(-c4ccccc4)c(N)c3C#N)cc2[N+](=O)[O-])CC1	0	-4	18	-4	-14	-4	x	x
O=C1C(=Cc2ccc(Br)o2)C(=O)c2ccccc21	-73	x	33*	2	50	26*	26*	28*
CCOC(=O)c1ccc(S(=O)(=O)N2CCN(Cc3cc4c(cc3O)OCO4)CC2)cc1	1	-1	-3	-1	-5	x	x	x
C=CCN1C(=O)/C(=C/c2ccc(-c3ccc(F)cc3)o2)SC1=S	4	34	3	0	54	81*	115*	120*
COc1ccccc1NS(=O)(=O)c1cccc(C(=O)N/N=C/c2ccc3c(c2)OCCO3)c1	4	4	8	2	0	2	x	x
COC(=O)c1ccc(C(=O)Nc2ccc(N)cc2N)cc1	6	x	13	11	13	108*	5	13
O=C(CCCCl)Oc1ccc2cc(-c3ccc4ccccc4n3)c(=O)oc2c1	18	33	8	13	10	49*	35*	42*
CCN(CC)c1ccc(N=Cc2ccc(N(CC)CC)cc2O)cc1	167	x	-5	3	31	63*	120*	121*
CCN(CC)c1ccc(/C=N/N=C(N)N)c(O)c1	22	x	-7	2	7	49*	93*	103*
